In brackets after ≈: the same amount, converted by molar mass. Activity calls are given as the source filed them.
Key:
[1] = Intrinsic clearance in mouse liver microsomes assessed as NADPH-dependent metabolism per mg protein at 1 uM in presence of NADPH by LC-MS/MS analysis; assay type: ADME, Microsome
[2] = Thermodynamic aqueous solubility in Dulbecco's phosphate buffered saline using solid sample incubated for 72 hrs under shaking condition by LC-MS/MS analysis; assay type: physicochemical; details: read-out: Therm_solubility
[3] = Half life in Dulbecco's phosphate buffered saline at 1 uM by LC-MS/MS analysis; assay type: physicochemical
Procedure, shortened: (§1)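 Compound, typically 1 μM final, incubated in DPBS at 37 °C in triplicate; samples at 0, 1, 3, 6, 24 h quenched with 3 volumes acetonitrile containing internal standard; parent measured by LC-MS/MS.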

[4] = Protein binding in mouse plasma at 5 uM incubated for 5 hrs by LC-MS/MS-based equilibrium dialysis method; assay type: ADME, cell-free
Procedure, shortened: (§2)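 Equilibrium dialysis in duplicate: compound spiked at 5 μM into normal human or mouse plasma, dialyzed against DPBS 5 h at 37 °C; both chambers sampled and quenched in acetonitrile with internal standard; LC-MS/MS gives percent bound.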

[5] = Half life in human plasma at 1 uM by LC-MS/MS analysis; assay type: ADME, cell-free
HepG2 = experiment: (§3) Cytotoxicity against human HepG2 cells assessed as reduction in cell viability incubated for 2 days prior to compound washout followed by compound redosing and measured after 2 days by XTT assay; assay type: cell-based; details: hepg2, 48 h
Hepatitis B virus [6] = experiment: Antiviral activity against HBV infected in human HepAD38 cells assessed as reduction in total DNA production incubated for 2 days prior to compound washout followed by compound redosing and measured after 2 days by dot-blot analysis; assay type: functional, organism-based
Procedure, shortened: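 HepAD38 cells seeded at 3 × 10^4/well in tetracycline medium; next day washed twice with PBS and given tet-free complete medium with 2-fold serial dilutions, 1% final DMSO, replaced with fresh compound medium after 2 days. After 2 more days cells lysed (NP-40), DNA alkali-denatured, dot-blotted, probed with DIG-labelled HBV probe; chemiluminescence densitometry, variable-slope fit; mean ± SD of ≥2 experiments.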

[7] = Intrinsic clearance in human liver microsomes assessed as glucuronidation per mg protein at 1 uM in presence of UDPGA by LC-MS/MS analysis; assay type: ADME, Microsome
Procedure, shortened: (§4)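 Glucuronidation: typically 1 μM compound with 0.5 mg/mL microsomal protein, alamethicin 50 μg/mg protein, 1 mM MgCl2, 5 mM UDPGA in 0.1 M potassium phosphate pH 7.4, 37 °C; timed aliquots quenched in acetonitrile; LC-MS/MS gives CLint (μl/min/mg protein); triplicate; 7-hydroxycoumarin positive control.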

[8] = Oral bioavailability in CD-1 mouse at 10 mg/kg by LC-MS/MS analysis; assay type: ADME, organism-based; details: in vivo
Procedure, shortened: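 Male CD-1 mice (25–35 g), n = 4 per route; typical doses 2 mg/kg IV and 10 mg/kg PO in DPBS with up to 42% 2-hydroxypropyl-β-cyclodextrin; serial saphenous blood to 24 h (8 points); plasma by LC-MS/MS; non-compartmental analysis; F = (AUCpo/AUCiv)×(Doseiv/Dosepo).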

[9] = Half life in mouse plasma at 1 uM by LC-MS/MS analysis; assay type: ADME, cell-free
Hepatitis B virus [10] = experiment: Binding affinity to HBV dimeric capsid protein C150 mutant expressed in Escherichia coli BL21 (DE3) at 20 uM by Sypro orange staining based RT-PCR analysis
[11] = Intrinsic clearance in human liver microsomes assessed as NADPH-dependent metabolism per mg protein at 1 uM in presence of NADPH by LC-MS/MS analysis; assay type: ADME, Microsome
[12] = Intrinsic clearance in mouse liver microsomes assessed as glucuronidation per mg protein at 1 uM in presence of UDPGA by LC-MS/MS analysis; assay type: ADME, Microsome; procedure, shortened: as §4
[13] = Protein binding in human plasma at 5 uM incubated for 5 hrs by LC-MS/MS-based equilibrium dialysis method; assay type: ADME, cell-free; procedure, shortened: as §2
[14] = Stability in Dulbecco's phosphate buffered saline assessed as parent compound remaining at 1 uM after 24 hrs by LC-MS/MS analysis; assay type: physicochemical; details: read-out: Stability; procedure, shortened: as §1
Hepatitis B virus [15] = experiment: Disruption of HBV dimeric capsid protein C150 mutant assembly expressed in Escherichia coli BL21 (DE3) assessed as increase in capsid aggregation after 1 hr by uranyl acetate staining based transmission electron microscopic analysis
Procedure, shortened: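 Purified C150 dimer (18 μM) in bicarbonate buffer, with compound or 1% DMSO, assembled by adding an equal volume of 100 mM HEPES pH 7.5, 1 M NaCl, 1 h at room temperature. Assemblies adsorbed to glow-discharged carbon-coated copper grids, negatively stained with 2% uranyl acetate and imaged by TEM for aggregates versus DMSO control.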

[16] = Apparent permeability from apical to basolateral side in human Caco2 cells measured after 20 to 80 mins by LC-MS/MS analysis; assay type: ADME, cell-based; details: caco-2
[17] = Apparent permeability from basolateral to apical side in human Caco2 cells measured after 20 to 80 mins by LC-MS/MS analysis; assay type: ADME, cell-based; details: caco-2
Hepatitis B virus [18] = experiment: Disruption of HBV dimeric capsid protein C150 mutant assembly expressed in Escherichia coli BL21 (DE3) assessed as increase in capsid assembly at 20 uM by Sypro orange staining based RT-PCR analysis
[19] = as §3; assay type: cell-based; details: HepG2 cells

Row | SMILES | intrinsic clearance per mg protein [1] | solubility thermodynamic at 72 h [2] | PPB [4] | t1/2 [5] | CC50 (HepG2) | EC50 (Hepatitis B virus [6]) | intrinsic clearance (CLint) [7] | t1/2 [9] | Activity (Hepatitis B virus [10]) | Microsomal intrinsic clearance [11] | intrinsic clearance (CLint) [12] | PPB [13] | remaining at 24 h, 1 µM [14] | Papp [16] | Papp [17] | also measured
1 | Cc1c(C(=O)Nc2ccccc2)sc(N)c1C(N)=O | 18 µL/min | 19 µM (≈ 5.23 µg/mL) | 50% | > 24 h | > 100 µM | 3.4 µM | 2 µL/min | > 24 h | Active | 5 µL/min | 4.4 µL/min | 86% | > 90% |  |  | half-life at 1 µM [3]: > 1440 min; bioavailability ([8]; CD-1, mouse): 31 to 34%
2 | Cc1cc(NC(=O)c2sc(N)c(C(N)=O)c2C)ccc1F | 92 µL/min | 31 µM (≈ 9.53 µg/mL) | 82% | > 24 h | > 100 µM |  | < 0.1 µL/min | > 24 h | Active | 14 µL/min | 5.2 µL/min | 91% | > 90% | 18.6 ×10⁻⁶ cm/s | 26.9 ×10⁻⁶ cm/s | Activity (Hepatitis B virus [15]): Active; F ([8]; mouse): 11%; Activity (Hepatitis B virus [18]): Active
3 | Cc1c(C(=O)Nc2ccc(F)c(F)c2)sc(N)c1C(N)=O | 25 µL/min | 11 µM (≈ 3.42 µg/mL) | 80% | > 24 h | > 100 µM |  | < 0.1 µL/min | > 24 h | Active | 3.4 µL/min | 5.2 µL/min | 86% | > 90% | 24.8 ×10⁻⁶ cm/s | 27.6 ×10⁻⁶ cm/s | 
4 | Cc1c(C(=O)Nc2ccccc2)sc(N)c1C(N)=S |  |  |  |  |  | > 10 µM |  |  | Active |  |  |  |  |  |  | CC50 at 48 h [19]: > 100 µM

— ChEMBL document CHEMBL4411305, “5-Aminothiophene-2,4-dicarboxamide analogues as hepatitis B virus capsid assembly effectors” (Eur J Med Chem, 2019)
